Calls of active or inactive are those of the source. The rule behind the calls is not given here.
Assays:
[1] = target: T1, Macrophage migration inhibitory factor (Homo sapiens) (UniProt P14174); experiment: Inhibition of human recombinant MIF tautomerase at 10 uM; parameters: scale not given: the % may be the effect or the level left
T1 sequence (whole entry): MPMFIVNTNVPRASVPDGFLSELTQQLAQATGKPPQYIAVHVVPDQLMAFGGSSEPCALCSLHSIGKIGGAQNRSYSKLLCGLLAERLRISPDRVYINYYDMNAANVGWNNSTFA

[2] = target: T2, MIF/CD74 (Macrophage migration inhibitory factor and HLA-DR antigens-associated invariant chain) (Homo sapiens, UniProt P04233+P14174); experiment: (§1) Inhibition of human MIF-CD74 binding; format: protein assay
T2 sequence (P14174 whole entry): T1 sequence (whole entry)
T2 sequence (P04233 whole entry): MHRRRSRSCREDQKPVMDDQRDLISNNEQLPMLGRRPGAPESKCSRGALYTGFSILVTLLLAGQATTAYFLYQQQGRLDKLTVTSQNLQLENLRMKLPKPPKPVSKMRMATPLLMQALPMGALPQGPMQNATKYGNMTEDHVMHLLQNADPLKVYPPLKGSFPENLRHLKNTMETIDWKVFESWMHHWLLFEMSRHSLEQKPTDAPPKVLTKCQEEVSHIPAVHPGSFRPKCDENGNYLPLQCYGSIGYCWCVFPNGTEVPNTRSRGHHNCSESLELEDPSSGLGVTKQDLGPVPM
How it was run: (§2)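 Compounds pre-incubated 30 min at room temperature with biotinylated recombinant human MIF (2 ng/µl), then added to wells overnight at 4 °C. Bound MIF detected with streptavidin-alkaline phosphatase and p-nitrophenyl phosphate, A405 expressed as percent of MIF-alone wells. 10–12 concentrations spanning ~500-fold; at least three independent assays.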

[3] = target: T3, MIF/CD74 (Macrophage migration inhibitory factor and HLA-DR antigens-associated invariant chain) (Homo sapiens) (UniProt P14174+P04233); experiment: as §1; format: protein assay; how it was run: as §2
[4] = target: T4, Macrophage migration inhibitory factor (Homo sapiens, UniProt P14174); experiment: (§3) Inhibition of human recombinant MIF tautomerase
T4 sequence (P14174 whole entry): T1 sequence (whole entry)

[5] = target: T1, Macrophage migration inhibitory factor (Homo sapiens); experiment: as §3
[6] = target: T3, MIF/CD74 (Macrophage migration inhibitory factor and HLA-DR antigens-associated invariant chain) (Homo sapiens); experiment: Inhibition of human MIF-CD74 binding at 10 uM; format: protein assay; parameters: scale not given: the % may be the effect or the level left

Question: `Oc1ccc2c(c1)oc1ccccc12` was tested. Which Activity [1] did it give?
Answer: 38%

Question: And the IC50 [2]?
Answer: 900 µM

Question: `O=c1c2ccc(F)cc2sn1-c1ccc(Cl)cc1` was tested. Which Activity [3] did it give?
Answer: inactive

Question: Which Activity [1] does the source give for `O=C(O)c1cccc(-c2cc[nH]n2)c1` here?
Answer: 30%

Question: What about the IC50 [2] of the same molecule?
Answer: 15 µM

Question: `CCOc1cc(/C=C2\Oc3cc(O)ccc3C2=O)ccc1O` was tested. Which Activity [3] did it give?
Answer: inactive

Question: With `Oc1csc(Cc2nc(-c3ccc(-c4ccccc4)cc3)cs2)n1` as the molecule, how does the IC50 [4] read?
Answer: 300 µM

Question: And the IC50 [2]?
Answer: 65 µM

Question: How did the Activity [5] turn out when `O=C(O)c1cc(-n2cnnc2)ccc1Cl` was run?
Answer: inactive

Question: And the IC50 [2]?
Answer: 250 µM

Question: What does the source list for `O=c1[nH]nc(-c2cccs2)cc1Cc1ccc(Cl)c(Cl)c1`?
Answer: IC50 [4]: 430 µM; IC50 [2]: 250 µM

Question: With `N#C/C(=C\c1ccc(-c2ccccc2)cc1)c1ccccn1` as the molecule, how does the Activity [3] read?
Answer: inactive

Question: For `COC(=O)C[C@H]1CC(c2ccc(O)cc2)=NO1` (racemic), which Activity [5] is on record?
Answer: inactive

Question: What about the Activity [6] of the same molecule?
Answer: 40%

Question: With `Oc1ccc(/C=C/c2ccc3cccc(O)c3n2)cc1` as the molecule, how does the Activity [1] read?
Answer: 40%

Question: And the IC50 [2]?
Answer: 8 µM

Question: For `Cc1ccc(-n2cnc3ccccc3c2=O)cc1Cl`, which Activity [3] is on record?
Answer: inactive

Question: Which Activity [3] does the source give for `OCc1nc2ccccc2n1Cc1ccc2ccccc2c1` here?
Answer: inactive

Question: With `Cc1cc(C)c2ccc(C3=C(O)c4ccccc4C3=O)nc2c1O` as the molecule, how does the Activity [3] read?
Answer: inactive

Question: What does the source list for `Oc1c(C(Nc2cccc(F)c2)c2ccccn2)ccc2cccnc12` (stereo not given)?
Answer: IC50 [4]: 530 µM; IC50 [2]: 2.5 µM

Question: Which Activity [3] does the source give for `CC(=O)Nc1cccc2ccc(-c3cnc4ccccc4c3)nc12` here?
Answer: inactive

Question: How did the Activity [3] turn out when `CC(OC(=O)c1ccc(-c2ccc(O)cc2)cc1)C(=O)NCc1ccccc1` (stereo not given) was run?
Answer: inactive

Question: Which Activity [3] does the source give for `O=c1oc2c(O)c(O)ccc2cc1-c1nc2ccccc2s1` here?
Answer: inactive

Question: What does the source list for `O=C(O)COc1ccc2occ(C(=O)c3ccccc3)c2c1`?
Answer: IC50 [4]: 980 µM; IC50 [2]: 1500 µM

Question: How did the Activity [3] turn out when `Ic1cc(-c2ccccc2)ncn1` was run?
Answer: inactive

Question: With `O=C(Nc1cccc2ccccc12)C(=O)c1c[nH]c2ccccc12` as the molecule, how does the Activity [3] read?
Answer: inactive

Question: Which Activity [5] does the source give for `O=C(O)c1cc(-n2cnnn2)ccc1O` here?
Answer: inactive

Question: What about the IC50 [2] of the same molecule?
Answer: 550 µM

Question: `O=C(O)c1cccc(-n2ccnc2)c1` was tested. Which Activity [3] did it give?
Answer: inactive

Question: With `O=C(c1cc2ccccc2o1)N1CCc2ccccc21` as the molecule, how does the IC50 [2] read?
Answer: 4 µM

Question: How did the IC50 [2] turn out when `CC(=O)Oc1ccc2nc(-c3cc4ccccc4o3)oc(=O)c2c1` was run?
Answer: 2.5 µM

Question: Which IC50 [4] does the source give for `CC(C)(C)OC(=O)C[C@H]1CC(c2ccc(O)c(F)c2)=NO1` (racemic) here?
Answer: 0.55 µM
